Legend:
[1] = Cytotoxicity against human MDA-MB-231 cells after 72 hrs by MTT assay; type: functional, cell-based; settings: MDA-MB-231, 72 h
Method in brief: (§1)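 Cells grown in MEM with 10% FBS; about 4×10^3 cells per well of 96-well plate, 24 h at 37 °C, 5% CO2, then test compounds at indicated final concentrations for 72 h. Each tested three times; IC50 as mean ± SD.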

[2] = Cytotoxicity against human MKN45 cells after 72 hrs by MTT assay; settings: MKN-45, 72 h
[3] = Cytotoxicity against human A549 cells after 72 hrs by MTT assay; settings: A549, 72 h
[4] = Cytotoxicity against human HT-29 cells after 72 hrs by MTT assay; type: functional, cell-based; settings: HT-29, 72 h; method in brief: as §1

Row | Structure (SMILES) | IC50 [1] [nM] | IC50 [2] [nM] | IC50 [3] [nM] | IC50 [4] [nM]
1 | Cn1cc(-c2ccc(F)cc2)cc(C(=O)Nc2ccc(Oc3ccncc3-c3cccnc3)c(F)c2)c1=O | 11900 | 7100 | 8300 | 11200
2 | O=C(Nc1ccc(Oc2ccncc2-c2cccnc2)c(F)c1)C1=NN(c2cccc(F)c2)c2ccccc2S1(=O)=O | 10 | 3 | 900 | 430
3 | O=C(Nc1ccc(Oc2ccncc2-c2cccnc2)c(F)c1)c1nn(-c2cccc(F)c2)c(=O)c2ccccc12 | 72 | 27 | 1750 | 410
4 | Fc1cc(Nc2cc(Nc3cccc(Cl)c3)ncn2)ccc1Oc1ccncc1-c1cccnc1 | 90 | 30 | 180 | 690
5 | O=C(Nc1ccc(Oc2ccncc2-c2cccnc2)c(F)c1)c1nn(-c2ccccc2)c(=O)c2ccccc12 | 8200 | 90 | 7900 | 1240
6 | O=C(Nc1ccc(Oc2ccncc2-c2cccnc2)c(F)c1)C1=NN(c2ccccc2C(F)(F)F)c2ccccc2S1(=O)=O | 46 | 27 | 120 | 190
7 | COc1ccc(-n2nc(C(=O)Nc3ccc(Oc4ccncc4-c4cccnc4)c(F)c3)c(=O)n(C)c2=O)c(OC)c1 | 3270 | 2820 | 890 | 890
8 | Fc1ccc(Nc2cc(Nc3ccc(Oc4ccncc4-c4cccnc4)c(F)c3)ncn2)cc1 | 14100 | 160 | 710 | 330
9 | O=C(Nc1ccc(Oc2ccncc2-c2cccnc2)c(F)c1)c1ccnn(-c2ccc(Cl)cc2)c1=O | 4840 | 4230 | 6560 | 4560
10 | Cn1c(=O)c(C(=O)Nc2ccc(Oc3ccncc3-c3cccnc3)c(F)c2)nn(-c2c(Cl)cccc2Cl)c1=O | 9690 | 3930 | 720 | 780
11 | Fc1cc(Nc2cc(Nc3ccc(Cl)cc3)ncn2)ccc1Oc1ccncc1-c1cccnc1 | – | 240 | 1610 | 980
12 | O=C(Nc1ccc(Oc2ccncc2-c2cccnc2)c(F)c1)c1nn(-c2ccc(F)cc2)c(=O)c2ccccc12 | – | 320 | 820 | 990
13 | O=C(Nc1ccc(Oc2ccncc2-c2cccnc2)c(F)c1)c1nn(-c2ccc(Cl)cc2)c(=O)c2ccccc12 | – | 430 | 1020 | 710
14 | Cn1cc(-c2ccccc2)cc(C(=O)Nc2ccc(Oc3ccncc3-c3cccnc3)c(F)c2)c1=O | 9500 | 5400 | 7600 | 7420
15 | O=C(Nc1ccc(Oc2ccncc2-c2cccnc2)c(F)c1)C1=NN(c2ccc(F)c(F)c2)c2ccccc2S1(=O)=O | 34 | 90 | 1300 | 1550
16 | Fc1ccc(Nc2cc(Nc3ccc(Oc4ccncc4-c4cccnc4)c(F)c3)ncn2)cc1F | 6770 | 80 | 7630 | 2320
17 | COc1cc(Nc2cc(Nc3ccc(Oc4ccncc4-c4cccnc4)c(F)c3)ncn2)cc(OC)c1 | 4240 | 1750 | 560 | 1130
18 | COc1ccc(Nc2cc(Nc3ccc(Oc4ccncc4-c4cccnc4)c(F)c3)ncn2)cc1 | – | 1010 | 2140 | 4110
19 | COc1ccc(-n2nc(C(=O)Nc3ccc(Oc4ccncc4-c4cccnc4)c(F)c3)c3ccccc3c2=O)cc1 | 10400 | 740 | 6800 | –
20 | Cn1c(=O)c(C(=O)Nc2ccc(Oc3ccncc3-c3cccnc3)c(F)c2)nn(-c2ccccc2F)c1=O | 6760 | 4780 | 610 | 2100
21 | Fc1cc(Nc2cc(Nc3ccccc3)ncn2)ccc1Oc1ccncc1-c1cccnc1 | 2740 | 6300 | 410 | 880
22 | Cn1c(=O)c(C(=O)Nc2ccc(Oc3ccncc3-c3cccnc3)c(F)c2)nn(-c2cccc(C(F)(F)F)c2)c1=O | 3980 | 1950 | 460 | 510
23 | O=C(Nc1ccc(Oc2ccncc2-c2cccnc2)c(F)c1)c1ccnn(-c2ccc(F)cc2)c1=O | 5200 | 3120 | 2880 | 4770
24 | Cn1c(=O)c(C(=O)Nc2ccc(Oc3ccncc3-c3cccnc3)c(F)c2)nn(-c2ccc(F)c(Cl)c2)c1=O | 11300 | 10100 | 12500 | 4780
25 | Cn1c(=O)c(C(=O)Nc2ccc(Oc3ccncc3-c3cccnc3)c(F)c2)nn(-c2ccc(Cl)cc2)c1=O | 3220 | 1600 | 930 | 440

— ChEMBL document CHEMBL3853297, “Synthesis and biological evaluation of 4-(2-fluorophenoxy)-3,3'-bipyridine derivatives as potential c-met inhibitors” (Eur J Med Chem, 2016)
